Experimental data as given in ChEMBL document CHEMBL1137181, “Synthesis and DP-IV inhibition of cyano-pyrazoline derivatives as potent anti-diabetic agents” (Bioorg Med Chem Lett, 2004).

Assays:
Dipeptidyl peptidase 4 [1] = biological target: Dipeptidyl peptidase 4 (Rattus norvegicus, UniProt P14740); assay: Inhibitory concentration against rat dipeptidyl peptidase IV
Outline: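 Rat plasma (20 µL) as enzyme source, incubated 1 h at room temperature, pH 7.8, with Ala-Pro-AFC (40 µM) ± inhibitor dissolved in DMSO (5% final in assay). Released AFC read by fluorescence (ex 360 nm, em 485 nm). IC50 obtained by curve analysis.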

Dipeptidyl peptidase 4 [2] = biological target: Dipeptidyl peptidase 4 (Sus scrofa, UniProt P22411); assay: Inhibitory concentration against dipeptidyl peptidase IV of porcine kidney; type: functional, tissue-based
Outline: (§1)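 DP-IV activity from Caco-2 cells or porcine kidney, measured as AFC fluorescence (ex 360 nm, em 485 nm) liberated from Ala-Pro-AFC with or without inhibitor. Compounds in DMSO, 5% in assay mixture. IC50 obtained by curve analysis.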

[3] = biological target: Dipeptidyl peptidase 4 (Mus musculus) (UniProt P28843); assay: Effective dose for inhibition of dipeptidyl peptidase IV in mice after 1 hr subcutaneous administration; type: functional, organism-based
Dipeptidyl peptidase 4 [4] = biological target: Dipeptidyl peptidase 4 (Homo sapiens, UniProt P27487); assay: Inhibitory concentration against dipeptidyl peptidase IV in Caco-2 cell assay; type: functional, cell-based; outline: as §1
Chain of Dipeptidyl peptidase 4 (Homo sapiens, UniProt P27487) (P27487 whole entry): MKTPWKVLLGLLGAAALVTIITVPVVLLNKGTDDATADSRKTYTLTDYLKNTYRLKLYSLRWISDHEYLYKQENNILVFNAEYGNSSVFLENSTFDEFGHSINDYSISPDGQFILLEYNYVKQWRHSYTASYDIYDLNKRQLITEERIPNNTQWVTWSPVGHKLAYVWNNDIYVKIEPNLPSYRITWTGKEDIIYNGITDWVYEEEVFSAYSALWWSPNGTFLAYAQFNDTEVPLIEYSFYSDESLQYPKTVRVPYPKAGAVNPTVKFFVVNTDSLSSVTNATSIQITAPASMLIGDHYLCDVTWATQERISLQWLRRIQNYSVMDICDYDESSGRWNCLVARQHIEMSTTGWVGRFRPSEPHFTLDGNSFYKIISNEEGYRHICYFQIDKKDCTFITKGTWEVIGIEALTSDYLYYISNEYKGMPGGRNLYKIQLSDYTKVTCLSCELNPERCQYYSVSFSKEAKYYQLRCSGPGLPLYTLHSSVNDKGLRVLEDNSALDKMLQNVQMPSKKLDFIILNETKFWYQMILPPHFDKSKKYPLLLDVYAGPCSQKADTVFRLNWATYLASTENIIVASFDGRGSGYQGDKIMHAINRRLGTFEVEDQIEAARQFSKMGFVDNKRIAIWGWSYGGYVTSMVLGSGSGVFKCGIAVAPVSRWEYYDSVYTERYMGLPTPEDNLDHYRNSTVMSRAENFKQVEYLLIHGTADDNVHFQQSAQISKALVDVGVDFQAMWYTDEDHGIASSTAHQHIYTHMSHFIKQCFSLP

Chain of Dipeptidyl peptidase 4 (Rattus norvegicus, UniProt P14740) (P14740 whole entry): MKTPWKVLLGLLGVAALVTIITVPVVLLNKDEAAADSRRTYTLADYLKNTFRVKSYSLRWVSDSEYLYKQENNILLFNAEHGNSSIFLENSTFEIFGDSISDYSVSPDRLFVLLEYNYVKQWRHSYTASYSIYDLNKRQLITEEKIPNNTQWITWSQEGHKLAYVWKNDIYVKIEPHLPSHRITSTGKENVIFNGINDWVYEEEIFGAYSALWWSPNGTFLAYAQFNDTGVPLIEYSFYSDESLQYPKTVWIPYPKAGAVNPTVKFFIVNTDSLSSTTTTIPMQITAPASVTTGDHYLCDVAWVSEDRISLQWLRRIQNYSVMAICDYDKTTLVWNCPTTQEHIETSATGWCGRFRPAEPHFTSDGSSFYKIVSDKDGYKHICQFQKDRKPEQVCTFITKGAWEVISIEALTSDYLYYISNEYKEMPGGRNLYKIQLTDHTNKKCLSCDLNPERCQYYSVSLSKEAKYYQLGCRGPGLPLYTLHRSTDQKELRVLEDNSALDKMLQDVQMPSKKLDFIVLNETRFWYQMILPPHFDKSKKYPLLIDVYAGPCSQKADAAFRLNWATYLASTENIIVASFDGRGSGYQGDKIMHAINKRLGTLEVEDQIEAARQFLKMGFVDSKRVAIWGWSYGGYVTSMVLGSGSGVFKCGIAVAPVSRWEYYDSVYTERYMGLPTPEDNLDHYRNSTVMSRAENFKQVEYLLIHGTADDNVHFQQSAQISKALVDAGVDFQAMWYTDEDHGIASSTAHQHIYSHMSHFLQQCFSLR
Chain of Dipeptidyl peptidase 4 (Sus scrofa, UniProt P22411) (P22411 whole entry): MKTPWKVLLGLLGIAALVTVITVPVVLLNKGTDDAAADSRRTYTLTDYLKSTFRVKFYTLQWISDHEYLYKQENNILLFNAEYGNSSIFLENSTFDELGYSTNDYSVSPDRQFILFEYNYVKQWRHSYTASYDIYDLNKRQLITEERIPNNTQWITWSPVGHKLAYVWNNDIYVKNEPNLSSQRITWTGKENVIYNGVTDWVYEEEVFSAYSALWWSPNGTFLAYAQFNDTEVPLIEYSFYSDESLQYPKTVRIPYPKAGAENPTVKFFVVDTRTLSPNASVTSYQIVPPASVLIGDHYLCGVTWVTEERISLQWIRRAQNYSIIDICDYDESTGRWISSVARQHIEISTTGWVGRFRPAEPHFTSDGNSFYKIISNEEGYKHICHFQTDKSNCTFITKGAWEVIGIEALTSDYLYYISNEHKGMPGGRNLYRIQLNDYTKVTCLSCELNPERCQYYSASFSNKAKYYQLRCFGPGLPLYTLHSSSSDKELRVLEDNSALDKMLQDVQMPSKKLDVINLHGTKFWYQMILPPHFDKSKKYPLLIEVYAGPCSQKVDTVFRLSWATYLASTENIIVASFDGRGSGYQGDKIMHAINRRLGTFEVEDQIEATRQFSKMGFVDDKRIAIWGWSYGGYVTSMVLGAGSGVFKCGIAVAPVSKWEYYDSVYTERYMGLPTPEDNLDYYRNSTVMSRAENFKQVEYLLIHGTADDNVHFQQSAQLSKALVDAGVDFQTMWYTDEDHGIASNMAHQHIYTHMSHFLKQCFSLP
Chain of Dipeptidyl peptidase 4 (Mus musculus) (P28843 whole entry, looked up): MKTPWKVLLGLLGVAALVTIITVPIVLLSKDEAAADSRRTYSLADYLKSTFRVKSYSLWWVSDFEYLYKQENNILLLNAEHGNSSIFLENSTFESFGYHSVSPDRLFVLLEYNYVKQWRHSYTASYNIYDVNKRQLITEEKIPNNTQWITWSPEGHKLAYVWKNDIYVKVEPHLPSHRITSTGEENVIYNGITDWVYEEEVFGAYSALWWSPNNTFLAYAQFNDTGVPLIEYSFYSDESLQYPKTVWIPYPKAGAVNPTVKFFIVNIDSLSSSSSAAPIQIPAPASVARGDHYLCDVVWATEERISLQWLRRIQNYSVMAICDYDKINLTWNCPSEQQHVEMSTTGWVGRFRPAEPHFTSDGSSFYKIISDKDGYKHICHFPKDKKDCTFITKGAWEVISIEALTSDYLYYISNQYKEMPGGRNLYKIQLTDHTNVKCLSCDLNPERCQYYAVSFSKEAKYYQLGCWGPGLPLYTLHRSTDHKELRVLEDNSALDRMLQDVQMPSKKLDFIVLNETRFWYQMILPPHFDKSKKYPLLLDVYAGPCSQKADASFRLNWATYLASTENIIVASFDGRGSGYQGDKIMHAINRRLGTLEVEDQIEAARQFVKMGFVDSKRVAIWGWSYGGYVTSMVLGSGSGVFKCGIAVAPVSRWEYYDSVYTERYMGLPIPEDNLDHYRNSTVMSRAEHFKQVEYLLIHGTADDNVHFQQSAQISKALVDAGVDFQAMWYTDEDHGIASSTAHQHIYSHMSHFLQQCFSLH

Row | SMILES | IC50 (Dipeptidyl peptidase 4 [1]) | also measured
1 | N#CC1CC=NN1C(=O)CNC1CCCCCCC1 (stereo not drawn) | 2600 nM | 
2 | N#CC1CC=NN1C(=O)CNC1CCCCC1 (stereo in doubt; 1g) | 2300 nM | 
3 | N#CC1CC=NN1C(=O)CNC1C2CC3CC(C2)CC1C3 (stereo not drawn) | 3200 nM | 
4 | N#CC1CC=NN1C(=O)CNC12CC3CC(CC(C3)C1)C2 (stereo not drawn) | 1500 nM | 
5 | N#CC1CC=NN1C(=O)CNC1CCC(NC(=O)c2ccccc2)CC1 (stereo not drawn) | 4400 nM | 
6 | CCC(C)[C@@H](N)C(=O)N1N=CCC1C#N (stereo partly drawn) | 220 nM | ED50 [3]: 16.1 mg/kg; IC50 (Dipeptidyl peptidase 4 [2]): 80 nM; IC50 (Dipeptidyl peptidase 4 [4]): 130 nM
7 | N#CC1CC=NN1C(=O)[C@H](CCCCN)NC(=O)OCc1ccccc1 (stereo partly drawn) | 660 nM | 
8 | CC(C)[C@@H](N)C(=O)N1N=CCC1C#N (stereo partly drawn) | 1900 nM | 
9 | N#CC1CC=NN1C(=O)CNC1CCCCC1 (stereo in doubt; 5c) | 2800 nM | 
10 | N#CC1CC=NN1C(=O)CNC12CC3CC(CC(O)(C3)C1)C2 (stereo not drawn) | 6400 nM | 
11 | CC(C)C[C@H](N)C(=O)N1N=CCC1C#N (stereo partly drawn) | 4300 nM | 
12 | N#CC1CC=NN1C(=O)CNC1CC2CCC1C2 (stereo not drawn) | 2100 nM | 
13 | C[C@@H](N)C(=O)N1N=CCC1C#N (stereo partly drawn) | 1200 nM | 

Further lines, with some results ahead:

Row | IC50 (Dipeptidyl peptidase 4 [1]) | SMILES | also measured
14 | 24400 nM | CC(C)(C)NCC(=O)N1N=CCC1C#N (stereo in doubt; 5a) | 
15 | 5200 nM | N#Cc1ccc(NCCNCC(=O)N2N=CC[C@@H]2C#N)nc1 | IC50 (Dipeptidyl peptidase 4 [2]): 6820 nM
16 | 800 nM | N#Cc1ccc(NCCNCC(=O)N2N=CCC2C#N)nc1 (stereo not drawn) | ED50 [3]: 4.1 mg/kg; IC50 (Dipeptidyl peptidase 4 [2]): 960 nM
17 | 60 nM | N#Cc1ccc(NCCNCC(=O)N2NCC[C@H]2C#N)nc1 | 
18 | 1200 nM | N#CC1CC=NN1C(=O)CNC1CCC(Nc2ccc([N+](=O)[O-])cn2)CC1 (stereo not drawn) | 
19 | 360 nM | N#Cc1ccc(NCCNCC(=O)N2N=CC[C@H]2C#N)nc1 | IC50 (Dipeptidyl peptidase 4 [2]): 440 nM
20 | 1200 nM | N#CC1CC=NN1C(=O)CNCCNc1ccc([N+](=O)[O-])cn1 (stereo not drawn) | 
21 | 1300 nM | N#CC1CC=NN1C(=O)CNC1CCCC1 (stereo not drawn) | 
